Assay results taken from ChEMBL document CHEMBL2163322, “Identification of small molecule inhibitors of the HIV-1 nucleocapsid-stem-loop 3 RNA complex” (J Med Chem, 2012).
Calls of active or inactive are those of the source. The rule behind the calls is not given here.

How the values were obtained:
[1] = molecular target: Nucleic Acid; assay: Destabilization of HIV1 [32P]-labeled SL3 RNA-NCp complex assessed as displacement of NCp from SL3 RNA after 1 hr by electrophoretic gel mobility shift assay; assay type: nucleic-acid assay, Human immunodeficiency virus 1; settings: for Ki: read-out: Ki(app)
In short: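 Gel shift assay. Ligand is then added at rising concentrations for another 1 h. Samples are run on a 6% native gel at 4 °C. IC50 comes from a Hill fit of bound-RNA counts. Ki = IC50/(1+[PT]/KD). SD is from at least three experiments.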

[2] = molecular target: Nucleic Acid; assay: Binding affinity to HIV 1 SL3 RNA assessed as second binding dissociation constant by ITC analysis; assay type: nucleic-acid assay, Human immunodeficiency virus 1; settings: read-out: Kd(app)
In short: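 ITC at 25 °C: ligand (1 mM) in 10 mM sodium phosphate pH 7.4 with 10% DMSO injected in 10 μL aliquots into 20 μM SL3 RNA in the same buffer. Injections lasted 24 s at 240 s spacing. Heats of ligand-into-buffer titrations were subtracted. Heat versus ligand:RNA molar ratio was fit to a sequential two-site model, with the second KD taken from the second site. Two measurements.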

[3] = molecular target: Nucleic Acid; assay: Binding affinity to HIV 1 SL3 RNA by ITC analysis; assay type: nucleic-acid assay, Human immunodeficiency virus 1; settings: read-out: Kd(app)
In short: (§1)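 Isothermal titration calorimetry at 25 °C. Ligand at 1 mM is injected in 10 μL aliquots into 20 μM RNA. Both are in 10 mM sodium phosphate pH 7.4 with 10% DMSO. Injections last 24 s and are spaced 240 s apart. Heats are corrected with ligand-into-buffer controls. KD values come from a sequential two-site binding fit to heat versus ligand:RNA molar ratio. SD is from two measurements.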

[4] = molecular target: Nucleic Acid; assay: Binding affinity to single stranded RNA by fluorescence spectrometry; assay type: nucleic-acid assay; settings: for Kd: read-out: Kd(app)
In short: (§2)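 Fluorescence titration of 5′-fluorescein-labeled RNA (25 nM) in 10 mM Tris-HCl pH 7.4, 25 mM NaCl at 25 °C. Ligand is added stepwise until the signal plateaus, with 3–5 min equilibration per addition. Excitation is 490 nm; emission at 517 nm is used. Fraction bound is fit to a 1:1 model, or a 2:1 cooperative model for one ligand, to give apparent KD. Fluorescein-only and DMSO controls are run. SD is from at least three measurements.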

[5] = molecular target: Nucleic Acid; assay: Binding affinity to HIV 1 fluorescein-labeled SL3 RNA by fluorescence spectrometry; assay type: nucleic-acid assay, Human immunodeficiency virus 1; settings: for Kd: read-out: Kd(app); for Activity: Human immunodeficiency virus 1; in short: as §2
[6] = molecular target: Nucleic Acid; assay: Binding affinity to double stranded RNA by fluorescence spectrometry; assay type: nucleic-acid assay; settings: for Kd: read-out: Kd(app); in short: as §2
[7] = tested on: Nucleic Acid; assay: Selectivity ratio of Kd for double stranded RNA to Kd for HIV 1 SL3 RNA; assay type: nucleic-acid assay
[8] = molecular target: Nucleic Acid; assay: Binding affinity to double stranded RNA assessed as second binding dissociation constant by ITC analysis; assay type: nucleic-acid assay; settings: read-out: Kd(app); in short: as §1
[9] = molecular target: Nucleic Acid; assay: Binding affinity to double stranded RNA by ITC analysis; assay type: nucleic-acid assay; settings: read-out: Kd(app); in short: as §1
[10] = molecular target: Nucleic Acid; assay: Binding affinity to single stranded RNA assessed as second binding dissociation constant by ITC analysis; assay type: nucleic-acid assay; settings: read-out: Kd(app); in short: as §1
[11] = tested on: Nucleic Acid; assay: Selectivity ratio of Kd for single stranded RNA to Kd for HIV 1 SL3 RNA; assay type: nucleic-acid assay
[12] = molecular target: Nucleic Acid; assay: Binding affinity to single stranded RNA by ITC analysis; assay type: nucleic-acid assay; settings: read-out: Kd(app); in short: as §1
[13] = tested on: Nucleic Acid; assay: Inhibition of HIV1 [32P]-labeled SL3 RNA interaction with NCp at 1mM after 1 hr by electrophoretic gel mobility shift assay; assay type: nucleic-acid assay; settings: Human immunodeficiency virus 1
In short: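 Screen for single-point inhibition. Ligand is added at a final 1 mM to a preformed NCp7–SL3 RNA complex and incubated 1 h. Bound and free RNA are then resolved by gel mobility shift assay.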

O=C1NC(=S)NC(=O)C1=Cc1cn(-c2ccccc2)nc1-c1cc2c(ccc3ccccc32)oc1=O
IC50 [1]: 123 µM | Ki [1]: 40 µM | Kd [2]: 488 µM | Kd [3]: 68 µM

O=C1NC(=S)N/C1=C/c1ccc2ccccc2c1
Kd [4]: 7.5 µM | Kd [5]: 13.2 µM | Kd [6]: 12 µM

O=C(Cc1ccccc1)Nc1ccc(N2CCCC2)cc1
Activity [5]: inactive

Nc1c(S(=O)(=O)O)cc(Nc2ccc(S(N)(=O)=O)cc2)c2c1C(=O)c1ccccc1C2=O
IC50 [1]: 70 µM | Ki [1]: 20 µM | Kd [2]: 11000 µM | Kd [3]: 11 µM

O=C1c2ccccc2C(=O)c2c(NCCO)ccc(NCCO)c21
IC50 [1]: 700 µM | Ki [1]: 200 µM | Kd [4]: 2.2 µM | Kd [5]: 1.1 µM | Kd [6]: 3.2 µM

Cc1cccn2c(=O)c3cc(C(=O)N4CCN(C)CC4)c(=N)n(CC4CCCO4)c3nc12 (centres undefined)
Selectivity ratio [7]: 13 | Kd [8]: 2400 µM | Kd [9]: 189 µM | Kd [10]: 12000 µM | Selectivity ratio [11]: 19 | Kd [3]: 14.5 µM | Kd [5]: 10 µM | Kd [12]: 280 µM

CC1CCN(c2ccc(N)cc2)CC1
Activity [4]: Active | Kd [5]: 44 µM | Activity [6]: Active

O=C(NN=Cc1ccc(Br)cc1)c1cc[n+](Cc2ccccc2)cc1
Activity [4]: Active | Kd [5]: 33 µM | Activity [6]: Active

Cc1cccn2c(=O)c3cc(C(=O)NC(C)c4ccccc4)c(=N)n(CCOCCO)c3nc12 (centres undefined)
Kd [4]: 4.1 µM | Kd [5]: 4.5 µM | Kd [6]: 5.1 µM

COc1ccc(NCc2ccc([N+](=O)[O-])s2)cc1OC
Kd [4]: 14 µM | Kd [5]: 11.1 µM | Kd [6]: 8.4 µM

Cc1cccn2c(=O)c3cc(C(=O)NCCN4CCOCC4)c(=N)n(Cc4cccnc4)c3nc12
Kd [4]: 11.8 µM | Kd [5]: 5 µM | Kd [6]: 8.3 µM

CNC(=O)c1cc2c(=O)n3cccc(C)c3nc2n(CCCO)c1=N
Kd [4]: 9.5 µM | Kd [5]: 3.5 µM | Kd [6]: 8.2 µM

Nc1ccccc1NCCOc1ccccc1
Activity [4]: Active | Kd [5]: 51 µM | Activity [6]: Active

COc1ccc(N/C(S)=N/CCCn2ccnc2)cc1
Activity [5]: inactive

Nc1c(S(=O)(=O)O)cc(Nc2cccc(S(N)(=O)=O)c2)c2c1C(=O)c1ccccc1C2=O
inhibition [13]: Active

O=C(NC(=S)Nc1ccc(N2CCCC2)cc1)c1ccccc1[N+](=O)[O-]
Activity [5]: inactive

CN1CCN(CCCN2c3ccccc3Sc3ccc(C(F)(F)F)cc32)CC1 [TRIFLUOPERAZINE]
Kd [4]: 2 µM | Kd [5]: 1.7 µM | Kd [6]: 2.19 µM

N=C1NC(=O)/C(=C\c2ccc3ccccc3c2)S1
Kd [4]: 8.9 µM | Kd [5]: 11 µM | Kd [6]: 11.2 µM

O=[N+]([O-])c1ccc(SCCO)c2ncccc12
Selectivity ratio [7]: > 12 | Kd [4]: > 604 µM | Selectivity ratio [11]: > 7 | Kd [5]: 90 µM | Kd [6]: > 1110 µM

O=C(C[n+]1cccc(C(=O)N/N=C/c2ccc(Br)cc2)c1)c1ccccc1
Activity [5]: inactive

O=C1Oc2ccccc2C(=O)/C1=C/N1C(=O)N/C(=C\c2ccccc2O)C1=O
inhibition [13]: Active | IC50 [1]: 340 µM | Ki [1]: 110 µM
